This note sets out measurements from PMC13416249 (Proceedings of the National Academy of Sciences of the …, 2026).

The test system of assay [1] is P. falciparum isolates from the Brazilian Western Amazon. In words: Ex vivo schizont maturation test on patient isolates. It is filed as cell-based. The note with it: Plasmodium falciparum, in Homo sapiens, read-out: median EC50. In outline: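 Isolates came from monoinfected patients in Porto Velho, Rondônia, and were exposed to test compound. Thick films were stained with 5% Giemsa and schizonts counted. Counts were normalized to drug-free controls to calculate EC50.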

The next assay has as its system P. falciparum 3D7. Put plainly: Parasite reduction ratio. Format: cell-based, Plasmodium falciparum. To be noted: 10X IC50 of each compound. Summed up:
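Parasite reduction ratio followed an established protocol, with each compound held at a fixed multiple of its potency. Parasite regrowth was detected by P. falciparum LDH assay. Data are mean ± SD.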

Another assay deals with T1, full-length PfMyoA (Plasmodium falciparum, UniProt Q8IDR3).
T1 sequence (Q8IDR3 1-818): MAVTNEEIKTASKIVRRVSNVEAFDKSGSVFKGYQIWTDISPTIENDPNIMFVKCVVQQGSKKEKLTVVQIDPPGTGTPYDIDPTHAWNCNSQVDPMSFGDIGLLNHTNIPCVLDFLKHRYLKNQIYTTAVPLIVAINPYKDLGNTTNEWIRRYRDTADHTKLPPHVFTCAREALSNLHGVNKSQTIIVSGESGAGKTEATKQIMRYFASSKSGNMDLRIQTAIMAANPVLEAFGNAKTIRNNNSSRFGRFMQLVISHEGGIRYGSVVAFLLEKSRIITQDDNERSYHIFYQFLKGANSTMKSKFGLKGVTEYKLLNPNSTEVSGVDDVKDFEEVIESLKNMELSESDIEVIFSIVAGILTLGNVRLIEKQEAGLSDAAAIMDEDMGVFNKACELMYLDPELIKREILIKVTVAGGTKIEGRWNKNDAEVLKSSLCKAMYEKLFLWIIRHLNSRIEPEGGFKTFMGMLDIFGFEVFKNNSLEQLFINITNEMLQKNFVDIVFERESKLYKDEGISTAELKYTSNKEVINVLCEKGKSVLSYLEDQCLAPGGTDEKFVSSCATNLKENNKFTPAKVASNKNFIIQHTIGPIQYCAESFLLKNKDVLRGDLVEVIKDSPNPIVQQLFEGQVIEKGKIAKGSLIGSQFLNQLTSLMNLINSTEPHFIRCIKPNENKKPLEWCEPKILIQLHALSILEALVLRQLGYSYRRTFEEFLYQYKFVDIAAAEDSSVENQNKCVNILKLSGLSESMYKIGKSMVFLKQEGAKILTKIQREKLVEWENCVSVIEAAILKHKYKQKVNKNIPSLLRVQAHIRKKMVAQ
T1 sequence (Q8IJM4 1-134 partner): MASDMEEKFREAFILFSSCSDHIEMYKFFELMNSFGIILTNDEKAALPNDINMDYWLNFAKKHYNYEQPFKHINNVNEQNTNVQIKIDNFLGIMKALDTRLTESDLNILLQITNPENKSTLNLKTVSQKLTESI
T1 sequence (Q8I4W8 1-204 partner): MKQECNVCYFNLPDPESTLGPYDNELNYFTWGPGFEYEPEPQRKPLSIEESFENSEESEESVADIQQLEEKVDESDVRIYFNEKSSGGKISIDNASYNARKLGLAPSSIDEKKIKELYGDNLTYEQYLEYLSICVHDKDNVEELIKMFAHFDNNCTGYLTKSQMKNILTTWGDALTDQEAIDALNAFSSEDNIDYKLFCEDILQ
In words: Actin-activated PfMyoA ATPase assay. Format: biochemical. To be noted: read-out: IC50, actin-activated myosin ATPase, 15 µM actin.

Assay [2] deals with P. falciparum NF54 strain expressing a Nanoluciferase reporter. In words: Asexual replication stage-specificity assay, nanoluciferase readout. It is filed as cell-based, Plasmodium falciparum. To be noted: ring-synchronized; 5 µM KNX-115, 1 µM DHA. Summed up: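 NF54-ENL nanoluciferase reporter parasites were synchronized at the ring stage and treated with test compound. Vehicle (0.1% DMSO) and 1 µM dihydroartemisinin served as controls. Nanoluciferase activity was followed over time and compared with the control cultures.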

In assay [3] the test system is P. falciparum stage III-IV gametocytes. In words: Gametocyte viability assay. It is filed as cell-based, Plasmodium falciparum.

In general, EC50 refers to the concentration that produces a half-maximal response. Consider `CCN(CC)CCCC(C)Nc1ccnc2cc(Cl)ccc12` (stereo not drawn) [chloroquine], for which the EC50 in assay [1] came out at 1.26 µM. `CCc1nc(N)nc(N)c1-c1ccc(Cl)cc1` [pyrimethamine]: in the assay on P. falciparum 3D7, the lag before killing amounted to 24 h.

Regarding `C[C@H]1[C@H](OC(=O)CCC(=O)O)O[C@@H]2O[C@@]3(C)CC[C@H]4[C@H](C)CC[C@@H]1[C@@]24OO3` [artesunate], the EC50 in assay [1] was 0.0035 µM. Usually IC50 stands for the concentration that gives 50% inhibition. As to `COc1ccc(C2(NCc3c[nH]nc3-c3cccs3)CC2)cc1` [KNX-002], the IC50 at full-length PfMyoA turned out to be 0.4 ± 0.1 µM.

`C[C@H]1[C@@H](O)O[C@@H]2O[C@@]3(C)CC[C@H]4[C@H](C)CC[C@@H]1[C@@]24OO3` [DHA, dihydroartemisinin]: in assay [2], the “parasite replication over time (luciferase activity)” value is “rapid killing of the parasites”. In addition, the “effect on gametocyte viability” value in assay [3] is reported as “showed inhibition”.
